The values below come from ChEMBL document CHEMBL1145040, “Biaryl analogues of conformationally constrained tricyclic tropanes as potent and selective norepinephrine reuptake inhibitors: synthesis and evaluation of their uptake inhibition at monoamine transporter sites” (J Med Chem, 2003).

SMILES strings stand for the structures.

The term Ki denotes the equilibrium dissociation constant of an inhibitor or competing ligand from its target. Higher therefore signals lower affinity.

In assay [1] the target is Monoamine transporters; Norepininephrine & dopamine (Rattus norvegicus) (UniProt P23977+Q9WTR4). Briefly: Uptake ratio at norepinephrine to dopamine transporters from rat brain. The gist of the method: (§1)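 Selectivity ratios calculated from Ki values of the rat brain synaptosomal [3H]DA, [3H]5-HT and [3H]NE uptake inhibition assays.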
The target in assay [2] is Sodium-dependent dopamine transporter (Rattus norvegicus, UniProt P23977). Briefly: Ability to inhibit [3H]DA reuptake at dopamine transporter from rat brain. In a few lines: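 Rat brain P2 synaptosomes in modified KRH buffer (pH 7.4, nialamide); drug preincubation 30 min at 4 °C, then 15 min at 37 °C. [3H]DA (~5 nM final) uptake for 5 min, ended with cold sodium-free buffer, GF/C filtration and scintillation counting.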
Chain of Sodium-dependent dopamine transporter (P23977 whole entry): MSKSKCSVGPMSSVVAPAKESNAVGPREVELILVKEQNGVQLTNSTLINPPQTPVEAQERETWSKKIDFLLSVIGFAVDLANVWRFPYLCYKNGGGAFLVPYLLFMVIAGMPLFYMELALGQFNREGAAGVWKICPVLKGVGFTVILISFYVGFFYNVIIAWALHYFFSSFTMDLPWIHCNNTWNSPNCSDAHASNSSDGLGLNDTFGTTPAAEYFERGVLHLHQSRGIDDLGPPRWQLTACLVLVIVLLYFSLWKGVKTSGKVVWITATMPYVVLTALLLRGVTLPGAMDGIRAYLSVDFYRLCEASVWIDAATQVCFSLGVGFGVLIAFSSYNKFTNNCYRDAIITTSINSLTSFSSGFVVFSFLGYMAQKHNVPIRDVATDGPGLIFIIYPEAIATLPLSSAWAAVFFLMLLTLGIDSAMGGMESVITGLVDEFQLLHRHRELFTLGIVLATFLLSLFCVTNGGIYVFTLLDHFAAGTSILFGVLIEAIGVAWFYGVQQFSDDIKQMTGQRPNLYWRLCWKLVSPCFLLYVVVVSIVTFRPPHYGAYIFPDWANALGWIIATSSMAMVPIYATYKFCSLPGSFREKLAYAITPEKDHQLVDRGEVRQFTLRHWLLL

The target of assay [3] is Monoamine transporters; serotonin & dopamine (Rattus norvegicus) (UniProt P31652+P23977). Briefly: Uptake ratio at serotonin to dopamine transporters from rat brain. In a few lines: as §1
Chain of Monoamine transporters; serotonin & dopamine (Rattus norvegicus) (P23977 whole entry, looked up): as the sequence (P23977 whole entry) above
Chain of Monoamine transporters; serotonin & dopamine (Rattus norvegicus) (P31652 whole entry, looked up): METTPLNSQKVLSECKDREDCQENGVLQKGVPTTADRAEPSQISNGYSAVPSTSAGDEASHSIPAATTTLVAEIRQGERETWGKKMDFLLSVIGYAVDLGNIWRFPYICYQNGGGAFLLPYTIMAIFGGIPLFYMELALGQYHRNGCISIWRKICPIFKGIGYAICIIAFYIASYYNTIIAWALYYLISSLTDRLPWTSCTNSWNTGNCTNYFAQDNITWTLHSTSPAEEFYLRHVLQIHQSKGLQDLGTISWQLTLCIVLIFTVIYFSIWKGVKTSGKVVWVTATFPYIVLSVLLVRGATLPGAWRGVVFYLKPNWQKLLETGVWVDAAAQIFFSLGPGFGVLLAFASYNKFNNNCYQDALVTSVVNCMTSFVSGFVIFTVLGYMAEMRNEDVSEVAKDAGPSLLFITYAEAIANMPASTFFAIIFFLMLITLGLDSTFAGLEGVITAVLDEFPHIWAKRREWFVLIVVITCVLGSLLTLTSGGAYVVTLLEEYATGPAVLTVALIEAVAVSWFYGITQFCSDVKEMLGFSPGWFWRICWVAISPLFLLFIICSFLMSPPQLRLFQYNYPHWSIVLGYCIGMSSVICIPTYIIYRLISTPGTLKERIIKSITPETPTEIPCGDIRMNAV
In assay [4] the target is Monoamine transporters; Norepinephrine & serotonin (Rattus norvegicus) (UniProt P31652+Q9WTR4). In words: Uptake ratio at norepinephrine to serotonin transporters from rat brain. In a few lines: as §1
Assay [5] addresses Norepinephrine transporter (Rattus norvegicus, UniProt Q9WTR4). Briefly: Ability to inhibit [3H]NE reuptake at norepinephrine transporter from rat brain. In a few lines:
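Synaptosomes (P2, rat brain) in modified KRH buffer (pH 7.4, nialamide) with drug, 30 min at 4 °C then 15 min at 37 °C. [3H]NE (9 nM final) uptake for 5 min; terminated by cold sodium-free buffer, GF/C filtration and scintillation counting. Specific uptake defined with 3 μM desipramine.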

Assay [6] addresses Sodium-dependent serotonin transporter (Rattus norvegicus, UniProt P31652). Briefly: Ability to inhibit [3H]5-HT reuptake at serotonin transporter from rat brain. The gist of the method: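 P2 synaptosomes from rat brain in modified KRH buffer (pH 7.4, nialamide), preincubated with drug 30 min at 4 °C, then 15 min at 37 °C. [3H]5-HT (~5 nM final) added for 5 min; stopped with cold sodium-free buffer, then GF/C filtration and scintillation counting. Nonspecific uptake set with 10 μM fluoxetine.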

Chain of Sodium-dependent serotonin transporter (P31652 whole entry): as the sequence (P31652 whole entry, looked up) above
Chain of Norepinephrine transporter (Q9WTR4 whole entry): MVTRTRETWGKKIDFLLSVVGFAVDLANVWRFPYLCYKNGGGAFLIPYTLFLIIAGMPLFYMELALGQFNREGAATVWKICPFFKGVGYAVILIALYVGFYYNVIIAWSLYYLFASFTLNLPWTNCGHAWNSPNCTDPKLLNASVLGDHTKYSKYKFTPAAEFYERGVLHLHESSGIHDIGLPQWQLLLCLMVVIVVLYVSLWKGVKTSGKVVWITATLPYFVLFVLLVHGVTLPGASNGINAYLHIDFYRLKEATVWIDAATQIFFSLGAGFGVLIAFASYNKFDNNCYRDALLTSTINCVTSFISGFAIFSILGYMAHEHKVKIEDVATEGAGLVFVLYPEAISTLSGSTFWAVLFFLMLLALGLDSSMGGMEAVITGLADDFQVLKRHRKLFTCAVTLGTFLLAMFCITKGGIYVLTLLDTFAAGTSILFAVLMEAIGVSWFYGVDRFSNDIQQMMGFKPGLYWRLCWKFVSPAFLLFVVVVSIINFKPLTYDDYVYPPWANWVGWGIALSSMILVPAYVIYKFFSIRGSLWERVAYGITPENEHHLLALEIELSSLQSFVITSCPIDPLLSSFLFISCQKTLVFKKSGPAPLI

`COC(=O)C1C2CCC3CCC1N(C/C2=C\c1ccc(-n2cccc2)cc1)C3` (centres undefined): the Ratio stood at 0.08 in assay [1], 0.26 in assay [3] and 0.31 in assay [4]. For the same compound, the inhibitory constant (Ki) in assay [2] was 568 nM; in assay [5], 45.9 nM; in assay [6], 149 nM.
For the compound `CC(=O)OCC1C2CCC3CCC1N(C/C2=C\c1ccc(-c2ccccc2)cc1)C3` (centres undefined), the Ratio in assay [1] turned out to be 0.35; in assay [3], 0.28; in assay [4] it was 1.24. Further, the inhibition constant Ki was 165 nM in assay [2], 57 nM in assay [5] and 46 nM in assay [6].
On to `COC(=O)C1C2CCC3CCC1N(C/C2=C\c1ccc(-c2ccc(C(F)(F)F)cc2)cc1)C3` (centres undefined), for which the figures for the Ratio in assay [1], in assay [3] and in assay [4] were 0.37, 0.71 and 0.52, respectively. In addition, the Ki in assay [2] turned out to be 3130 nM; in assay [5], 1150 nM; in assay [6] it was 2210 nM.
Consider `COC(=O)C1C2CCC3CCC1N(C/C2=C\c1ccc(-c2ccc(C#N)cc2)cc1)C3` (centres undefined), for which the Ratio in assay [1] amounted to 0.69; in assay [3], 19.3; in assay [4], 0.04. Besides, the values for the Ki in assay [2], in assay [5] and in assay [6] were 47 nM, 32.4 nM and 909 nM, respectively.
With `COC(=O)C1C2CCC3CCC1N(C/C2=C\c1ccc(-c2ccc(OC)cc2)cc1)C3` (centres undefined), the Ratio in assay [1] amounted to 0.05; in assay [3] it was 4.04; in assay [4], 0. The Ki in assay [2] turned out to be 841 nM; in assay [5], 39 nM; in assay [6], 3390 nM.
With `COC(=O)C1C2CCC3CCC1N(C/C2=C\c1ccc(-c2ccc(C)s2)cc1)C3` (centres undefined), the Ki was 674 nM in assay [2], 22.5 nM in assay [5] and 200 nM in assay [6]. The Ratio came to 0.3 in assay [3] and 0.11 in assay [4].
Regarding `COC(=O)C1C2CCC3CCC1N(C/C2=C\c1ccc(-c2ccsc2)cc1)C3` (centres undefined), the Ratio in assay [1] was determined as 0.07; in assay [3] it was 0.52; in assay [4] it was 0.14. The Ki in assay [2] is 277 nM; in assay [5], 20.5 nM; in assay [6] it was 145 nM.
`COC(=O)C1C2CCC3CCC1N(C/C2=C\c1ccc(-c2ccccc2)c(Cl)c1)C3` (centres undefined): the Ratio in assay [1] stood at 0.23; in assay [3], 0.09; in assay [4] it was 2.71. The Ki in assay [2] was 4260 nM; in assay [5], 991 nM; in assay [6], 366 nM.
Turning to `COC(=O)C1C2CCC3CCC1N(C/C2=C\c1ccc(-c2ccccc2)s1)C3` (centres undefined), the values for the Ratio in assay [1], in assay [3] and in assay [4] were 0.08, 0.4 and 0.19, respectively. Moreover, the Ki in assay [2] was determined as 179 nM; in assay [5], 13.5 nM; in assay [6], 71 nM.
Turning to `COC(=O)C1C2CCC3CCC1N(C/C2=C\c1ccc(-c2cccc(Cl)c2)cc1)C3` (centres undefined), the values for the Ratio in assay [1], in assay [3] and in assay [4] were 0.2, 2.4 and 0.08, respectively. For the same compound, the Ki is 89 nM in assay [2], 17.5 nM in assay [5] and 213 nM in assay [6].
Turning to `COC(=O)[C@@H]1C2CCC3CCC1N(C/C2=C\c1ccc(-c2ccccc2)cc1)C3` (some centres undefined), the figures for the Ratio in assay [1], in assay [3] and in assay [4] were 0.02, 1.29 and 0.02, respectively. The figures for the Ki in assay [2], in assay [5] and in assay [6] were 477 nM, 12 nM and 614 nM, respectively.
Turning to `COC(=O)C1C2CCC3CCC1N(C/C2=C\c1ccc(-c2cc(Cl)cc(Cl)c2)cc1)C3` (centres undefined), the Ratio came out at 0.58 in assay [1], 3.62 in assay [3] and 0.16 in assay [4]. Besides, the inhibition constant (Ki) is 106 nM in assay [2], 61 nM in assay [5] and 383 nM in assay [6].
For the compound `COC(=O)C1C2CCC3CCC1N(C/C2=C\c1ccc(-c2ccco2)cc1)C3` (centres undefined), the Ratio in assay [1] was found to be 0.14; in assay [3], 2.54; in assay [4], 0.06. Besides, the Ki came out at 98 nM in assay [2], 13.9 nM in assay [5] and 248 nM in assay [6].
`O=C(OCC1C2CCC3CCC1N(C/C2=C\c1ccc(-c2ccc(Cl)c(Cl)c2)c(Cl)c1)C3)c1ccccc1` (centres undefined): the inhibition constant (Ki) is 5640 nM in assay [2], more than 10000 nM in assay [5] and 956 nM in assay [6]. The Ratio in assay [3] was found to be 0.17.
As for `COC(=O)C1C2CCC3CCC1N(C/C2=C\c1ccc(-c2ccc(OC)cc2)s1)C3` (centres undefined), the Ratio is 0.03 in assay [1], 1.43 in assay [3] and 0.02 in assay [4]. In addition, the figures for the Ki in assay [2], in assay [5] and in assay [6] were 317 nM, 10.3 nM and 531 nM, respectively.
In the case of `COC(=O)C1C2CCC3CCC1N(C/C2=C\c1ccc(-c2cccs2)cc1)C3` (centres undefined), the values for the Ratio in assay [1], in assay [3] and in assay [4] were 0.13, 0.47 and 0.27, respectively. Moreover, the Ki in assay [2] came to 155 nM; in assay [5] it was 19.8 nM; in assay [6], 73 nM.
Turning to `COC(=O)C1C2CCC3CCC1N(C/C2=C\c1ccc(-c2ccc(N(C)C)cc2)cc1)C3` (centres undefined), the Ratio in assay [1] is 0.05; in assay [3], 0.95; in assay [4], 0.06. In addition, the Ki in assay [2] was determined as 1050 nM; in assay [5], 57.9 nM; in assay [6], 1000 nM.
For `OC[C@@H]1C2CCC3CCC1N(C/C2=C\c1ccc(-c2ccccc2)cc1)C3` (some centres undefined), the Ratio in assay [1] worked out at 0.14; in assay [3], 1.19; in assay [4], 0.12. Also, the inhibition constant Ki in assay [2] is 1300 nM; in assay [5], 183 nM; in assay [6], 1540 nM.
Regarding `COC(=O)C1C2CCC3CCC1N(C/C2=C\c1ccc(-c2ccc(Cl)cc2Cl)cc1)C3` (centres undefined), the figures for the Ratio in assay [1], in assay [3] and in assay [4] were 0.29, 0.25 and 1.19, respectively. Moreover, the results for the Ki in assay [2], in assay [5] and in assay [6] were 1590 nM, 466 nM and 393 nM, respectively.
For the compound `COC(=O)C1C2CCC3CCC1N(C/C2=C\c1ccc(-c2ccc(C)cc2)cc1)C3` (centres undefined), the Ratio in assay [1] was determined as 0.11; in assay [3], 6.97; in assay [4], 0.02. The Ki amounted to 214 nM in assay [2], 22.7 nM in assay [5] and 1490 nM in assay [6].
For the compound `COC(=O)C1C2CCC3CCC1N(C/C2=C\c1ccc(-c2ccc(Cl)cc2)cc1)C3` (centres undefined), the figures for the Ratio in assay [1], in assay [3] and in assay [4] were 1.77, 3.03 and 0.59, respectively. Also, the inhibitory constant (Ki) is 417 nM in assay [2], 739 nM in assay [5] and 1260 nM in assay [6].
For `COC(=O)C1C2CCC3CCC1N(C/C2=C\c1ccc(-c2ccc(Cl)c(Cl)c2)cc1)C3` (centres undefined), the values for the Ratio in assay [1], in assay [3] and in assay [4] were 0.04, 1.01 and 0.04, respectively. Further, the Ki is 236 nM in assay [2], 9.7 nM in assay [5] and 239 nM in assay [6].
For the compound `COC(=O)C1C2CCC3CCC1N(C/C2=C\c1ccc(-c2ccc(I)cc2)cc1)C3` (centres undefined), the Ratio came out at 0.3 in assay [1] and 1.75 in assay [3]. Also, the values for the Ki in assay [2], in assay [5] and in assay [6] were 377 nM, 114 nM and 660 nM, respectively.
